Test results as given in PubChem BioAssay.
The source made the active and inactive calls.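 Rule for the calls, unless noted: active = inhibition of the reporter signal at or above 50%; inactive = inhibition below 50%.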

Assays:
[1] = inhibitors of TNFa-induced NFkB p65 translocation, primary screen, imaging, HUVEC, MLSMR starter and 10KST1 sets (AID 438;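 active = inhibition above 20% together with a positive visual image hit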;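 note: compound added about 3h40 before a 20 min TNFalpha stimulation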;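 for inhibition: signal is the nuclear over cytoplasmic p65 intensity ratio per well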); conditions: HUVEC TNFa-induced p65 nuclear translocation; cell count: measured here: nuclei count (cytotoxicity indicator), at 2.08 µM; inhibition: at 2 µM, stronger effect = higher value, 0% TNFa-plus-vehicle, 100% no-TNFa wells
[2] = inhibitors of mutant huntingtin aggregation, primary screen, imaging, exon1htt(103Q)mCFP cells, high-content imaging (AID 483;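 active = visual image review flags a hit and inhibition of aggregation exceeds 20%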;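 note: compound exposure lasted 3 days before fixation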;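 for nuclei count: percent of the per-plate median nuclei count of sample wells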); conditions: exon1htt(103Q)mCFP cell line, aggregate imaging, at 2 µM; inhibition of aggregation: stronger effect = higher value; nuclei count: measured here: cell count, toxicity
[3] = inhibitors of E-selectin induction by TNFa, primary screen, imaging, HUVEC, immunofluorescence, MLSMR starter and 10KST1 sets (AID 487;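 active = visually confirmed hit in the image check and inhibition above 20%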;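 for inhibition: signal is fraction of cell area covered by stained E-selectin grains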;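 for nuclei count: 100% = median nuclei count of all wells on the same plate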); conditions: HUVEC TNFalpha-induced E-selectin immunofluorescence imaging, at 2 µM; inhibition: stronger effect = higher value; nuclei count: measured here: cell number, toxicity
[4] = target: Voltage-gated potassium channel subunit beta-2 (Rattus norvegicus) (UniProt P62483); assay: KvBeta enzyme negative modulators, primary screen, biochemical, NADPH fluorescence (AID 622;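 active = fluorescence slope higher than the sample average by over 3 SD, cut at about -0.22 in these data, passing the limit was not always enough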;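 note: slope of raw intensity against log time taken from 70 to 1610 s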); conditions: recombinant KvBeta, 4-cyanobenzaldehyde reduction, at 10 µM, stronger effect = higher value
[5] = target: Voltage-gated potassium channel subunit beta-2 (Rattus norvegicus) (UniProt P62483); assay: KvBeta positive modulators, primary screen, biochemical, NADPH fluorescence (AID 623;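 active = NADPH fluorescence slope more negative than the mean of all samples by about 3 SD, 99.7% confidence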;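 note: fluorescence intensity change per second fitted from 20 to 320 s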); conditions: Recombinant KvBeta, NADPH fluorescence decrease slope, 10 min; at 10 µM; stronger effect = lower value
[6] = target: Muscarinic acetylcholine receptor M4 (Homo sapiens) (UniProt P08173); assay: compounds altering M4/GIRK thallium flux, either direction, primary screen, M4 allosteric agonist project, cell-based, HEK293 M4/GIRK, BTC-AM (AID 625;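 active = fluorescence slope after compound addition differing from the mean of all tested samples at 99.7% confidence, mostly higher but some lower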;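 note: thallium influx through GIRK channels coupled to M4 in HEK293 cells with BTC-AM dye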); conditions: at 10 µM, actives lie on both sides
Method in brief: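 assay system = HEK293 cells with M4 receptor and GIRK channels | medium = pH 7.3 thallium assay buffer | doses = 10 µM final, single point | timing = cells overnight at 37 °C, BTC-AM loading 1 h, reads 2 min total | signal = BTC-AM fluorescence, 1 Hz kinetic reads | read-out = post-addition slope, 15–24 s, of baseline-normalized fluorescence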

[7] = inhibitors of Sendai virus-induced IRF3 signaling, primary screen, TLR/RLR signaling modifier project, cell-based, Sendai virus stimulus, luciferase, 10K MLSCN set (AID 602276;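 active = inhibition at or above 50% at 10 µM; inactive = inhibition below 50%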;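 note: firefly luciferase from ISG56 promoter only with Renilla not read in this screen; 0% = Sendai virus plus DMSO and 100% = medium plus DMSO without virus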); conditions: HEK293 RL24 IRF3 luciferase reporter, at 10 µM, stronger effect = higher value
[8] = inhibitors of poly I:C-induced TLR3 signaling, primary screen, cell-based, poly I:C stimulus, luciferase, 10K MLSCN set (AID 602277); conditions: HEK293-TLR3 RL24 IRF3 luciferase reporter, at 10 µM, stronger effect = higher value

Chain of Muscarinic acetylcholine receptor M4 (Homo sapiens) (P08173 whole entry, looked up): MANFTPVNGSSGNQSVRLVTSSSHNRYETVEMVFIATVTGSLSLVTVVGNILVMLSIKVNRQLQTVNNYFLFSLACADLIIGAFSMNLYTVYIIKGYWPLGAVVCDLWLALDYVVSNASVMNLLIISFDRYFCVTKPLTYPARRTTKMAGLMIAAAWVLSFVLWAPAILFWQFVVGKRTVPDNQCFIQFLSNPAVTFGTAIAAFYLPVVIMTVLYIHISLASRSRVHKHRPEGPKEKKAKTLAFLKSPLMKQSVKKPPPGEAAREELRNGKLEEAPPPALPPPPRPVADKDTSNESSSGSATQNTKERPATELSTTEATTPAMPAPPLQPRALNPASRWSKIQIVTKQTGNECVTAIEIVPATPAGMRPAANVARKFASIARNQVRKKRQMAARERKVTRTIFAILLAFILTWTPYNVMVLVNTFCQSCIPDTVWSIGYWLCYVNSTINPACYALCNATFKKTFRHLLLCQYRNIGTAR
Chain of Voltage-gated potassium channel subunit beta-2 (Rattus norvegicus) (P62483 whole entry, looked up): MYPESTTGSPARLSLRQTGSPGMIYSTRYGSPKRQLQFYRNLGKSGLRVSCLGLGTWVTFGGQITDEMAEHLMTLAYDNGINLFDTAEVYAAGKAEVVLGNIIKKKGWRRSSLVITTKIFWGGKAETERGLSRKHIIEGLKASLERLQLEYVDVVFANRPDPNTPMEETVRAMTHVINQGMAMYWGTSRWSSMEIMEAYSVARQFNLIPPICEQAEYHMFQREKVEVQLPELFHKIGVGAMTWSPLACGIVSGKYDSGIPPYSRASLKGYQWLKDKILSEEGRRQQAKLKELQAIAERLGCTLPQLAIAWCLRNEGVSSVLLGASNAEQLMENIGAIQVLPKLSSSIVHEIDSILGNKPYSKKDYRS

Row | SMILES | cell count [1] | inhibition [1] | inhibition of aggregation [2] | nuclei count [2] [%] | inhibition [3] | nuclei count [3] [%] | fluorescence slope [4] | NADPH fluorescence slope [5] | fluorescence slope [6] | inhibition [7] | inhibition [8]
1 | O=C(NCc1ccco1)c1noc2c1CCCCC2 | 245 | 1.3% (inactive) | 1.9% (inactive) | 103 | -32.5% (inactive) | 117 | -0.549 (inactive) | -2.4e-05 (inactive) | 0.00608 (inactive) | -4% (inactive) | -51.6% (inactive)
2 | COCCn1cc(C(=O)NCCCN2CCC(C)CC2)c2c3ccccc3n(C)c2c1=O | 493 | 2.1% (inactive) | -2.6% (inactive) | 110 | -38.5% (inactive) | 115 | -0.562 (inactive) | -5.2e-05 (inactive) | 0.00626 (inactive) | 0.372% (inactive) | 16.6% (inactive)
3 | O=C(CN(c1ccccc1)S(=O)(=O)c1ccccc1)N1CCN(Cc2ccc3c(c2)OCO3)CC1 | 372 | 4% (inactive) | -11.3% (inactive) | 122 | -23.4% (inactive) | 116 | -0.528 (inactive) | -3.2e-05 (inactive) | 0.00412 (inactive) | 13.6% (inactive) | 21.8% (inactive)
4 | O=C(CSc1nnc2scc(-c3ccccc3)n12)N1CCN(Cc2ccccc2)CC1 | 703 | -24.5% (inactive) | 6.5% (inactive) | 110 | 19.1% (inactive) | 91.4 | -0.5 (inactive) | 2.7e-06 (inactive) | 0.00675 (inactive) | 6.37% (inactive) | 7.98% (inactive)
5 | Cc1cc(-c2ccccc2)c2c3c(cn2n1)c(=O)n(C)c(=O)n3C | 386 | 2% (inactive) | -0.2% (inactive) | 116 | -14.4% (inactive) | 86.7 | -0.59 (inactive) | -1.7e-06 (inactive) | 0.00111 (inactive) | 17.8% (inactive) | 27.8% (inactive)
6 | O=C(CSc1nc2ccc(Cl)cc2[nH]1)NCc1ccco1 | 273 | 17.8% (inactive) | -10.2% (inactive) | 109 | -3.9% (inactive) | 109 | -0.611 (inactive) | 1.5e-05 (inactive) | 0.00642 (inactive) | 17.9% (inactive) | 20.8% (inactive)
7 | Cc1ccc(C)c(Cn2c(=O)n(CCC(=O)NCc3ccco3)c(=O)c3sccc32)c1 | 506 | -4.5% (inactive) | 3.9% (inactive) | 95.3 | 17.2% (inactive) | 93.3 | -0.572 (inactive) | -5.2e-06 (inactive) | 0.00734 (inactive) | 19.5% (inactive) | 16.1% (inactive)
8 | O=S(=O)(NCC(O)COCc1ccco1)c1cccs1 (centres undefined) | 297 | 8% (inactive) | -14.1% (inactive) | 108 | 1.6% (inactive) | 97.5 | -0.587 (inactive) | -3.7e-05 (inactive) | 0.00581 (inactive) | 2.99% (inactive) | 8.32% (inactive)
9 | CCOC(=O)c1nn(-c2sc(C(=O)OC)c(C)c2C(=O)OC)cc1O | 449 | -6.2% (inactive) | 1% (inactive) | 94.5 | 0.1% (inactive) | 108 | -0.518 (inactive) | -3.7e-05 (inactive) | 0.00503 (inactive) | 20.5% (inactive) | 24.1% (inactive)
10 | O=C(NCc1ccco1)C1CCN(C(=O)c2cc3sccc3n2Cc2ccc(F)cc2)CC1 | 571 | -16.7% (inactive) | -0.6% (inactive) | 122 | -27.8% (inactive) | 101 | -0.381 (inactive) | -4.5e-05 (inactive) | 0.00956 (inactive) | 17.8% (inactive) | 27.2% (inactive)
11 | CCSc1nnc(NC(=O)c2nn(C(C)C)c(=O)c3ccccc23)s1 | 221 | 3.9% (inactive) | 15.4% (inactive) | 71.5 | 31.6% (inactive) | 94 | -0.408 (inactive) | -0.000337 (inactive) | 0.00464 (inactive) | 9.39% (inactive) | 11.7% (inactive)
12 | C/C(Cl)=C\Cn1c(NCCc2ccccc2)nc2c1c(=O)n(C)c(=O)n2C | 636 | -7.8% (inactive) | 29.8% (inactive) | 84.6 | 6.4% (inactive) | 96.4 | -0.286 (inactive) | -2.8e-05 (inactive) | 0.00523 (inactive) | 12.1% (inactive) | 2.85% (inactive)
13 | CC1=C(C#N)C(c2ccoc2)C(C(=O)OCc2ccccc2)=C(N)S1 (centres undefined) | 482 | 1% (inactive) | -13.3% (inactive) | 84.8 | -90% (inactive) | 102 | -0.524 (inactive) | -0.000129 (inactive) | 0.0045 (inactive) | 9.67% (inactive) | 11.7% (inactive)
14 | CC1CCN(C(=O)C2CCN(S(=O)(=O)c3cnc[nH]3)CC2)CC1 | 464 | 2.5% (inactive) | 22% (inactive) | 90.5 | -170% (inactive) | 116 | -0.553 (inactive) | -1.4e-05 (inactive) | 0.00577 (inactive) | 15.5% (inactive) | 19.2% (inactive)
